Source: ChEMBL document CHEMBL3826885, “Similarities and differences in affinity and binding modes of tricyclic pyrimido- and pyrazinoxanthines at human and rat adenosine receptors” (Bioorg Med Chem, 2016)
In brackets after ≈: the same amount, converted by molar mass.

Assays:
Adenosine receptor A1 [1] = biological target: T1, Adenosine receptor A1 (Rattus norvegicus, UniProt P25099); assay: Displacement of [3H]CCPA from adenosine receptor A1 in rat brain cortical membranes; type: cell membranes
T1 sequence (P25099 whole entry): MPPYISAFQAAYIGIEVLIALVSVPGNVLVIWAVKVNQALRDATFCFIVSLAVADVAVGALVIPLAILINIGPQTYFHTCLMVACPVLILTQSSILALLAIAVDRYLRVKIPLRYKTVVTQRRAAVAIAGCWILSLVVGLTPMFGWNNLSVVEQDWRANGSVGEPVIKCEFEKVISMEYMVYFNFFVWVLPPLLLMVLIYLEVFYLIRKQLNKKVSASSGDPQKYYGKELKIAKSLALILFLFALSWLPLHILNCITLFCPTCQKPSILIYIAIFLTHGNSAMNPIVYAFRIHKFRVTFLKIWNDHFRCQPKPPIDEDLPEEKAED
How it was run: (§1)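 Native rat receptors: A1 in brain cortical membranes with [3H]CCPA, A2A in brain striatal membranes, from frozen unstripped rat brains. Compounds were first screened at a single high concentration in three independent experiments.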

[2] = biological target: T2, Adenosine receptor A1 (Rattus norvegicus) (UniProt P25099); assay: Displacement of [3H]CCPA from adenosine receptor A1 in rat brain cortical membranes at 1 uM; type: cell membranes
T2 sequence (whole entry): T1 sequence (P25099 whole entry)
How it was run: as §1, with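 “experiments. Active compounds then had full inhibition curves over at least 3 orders of magnitude of concentration.” for “experiments.”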

Adenosine receptor A2a [3] = biological target: Adenosine receptor A2a (Rattus norvegicus, UniProt P30543); assay: Displacement of [3H]MSX2 from adenosine receptor A2a in rat brain striatal membranes; type: cell membranes, Membrane
How it was run: as §1, with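 “experiments. Active compounds then had full inhibition curves over at least 3 orders of magnitude of concentration.” for “experiments.”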

[4] = biological target: Adenosine receptor A2a (Rattus norvegicus) (UniProt P30543); assay: Displacement of [3H]MSX2 from Adenosine receptor A2a in rat brain striatal membranes at 1 uM; type: cell membranes; conditions: Membrane
How it was run: as §1, with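 “experiments. Active compounds then had full inhibition curves over at least 3 orders of magnitude of concentration.” for “experiments.”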

Adenosine receptor A2b [5] = biological target: T3, Adenosine receptor A2b (Rattus norvegicus, UniProt P29276); assay: Displacement of [3H]PSB-603 from recombinant rat adenosine receptor A2b expressed in CHO cell membranes
T3 sequence (P29276 whole entry): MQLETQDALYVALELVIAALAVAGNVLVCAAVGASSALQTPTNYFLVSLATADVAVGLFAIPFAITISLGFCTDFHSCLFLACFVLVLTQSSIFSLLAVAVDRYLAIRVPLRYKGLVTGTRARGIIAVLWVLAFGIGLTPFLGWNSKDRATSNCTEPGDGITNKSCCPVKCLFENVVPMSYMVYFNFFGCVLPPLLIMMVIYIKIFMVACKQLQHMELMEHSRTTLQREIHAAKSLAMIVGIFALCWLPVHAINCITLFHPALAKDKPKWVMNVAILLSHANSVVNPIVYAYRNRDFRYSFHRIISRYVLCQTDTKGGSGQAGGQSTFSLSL
How it was run: (§2)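 Membranes came from CHO cells expressing recombinant receptors (human A1, A2A, A2B, A3; rat A2B, A3). Radioligands were [3H]CCPA for A1 and [3H]PSB-11 or [3H]NECA for A3. A single high concentration was screened first, in three experiments for A1/A2A and two for A2B/A3.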

[6] = biological target: T4, Adenosine receptor A2b (Rattus norvegicus) (UniProt P29276); assay: Displacement of [3H]PSB-603 from recombinant rat adenosine receptor A2b expressed in CHO cell membranes at 1 uM
T4 sequence (whole entry): T3 sequence (P29276 whole entry)
How it was run: as §2, with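 “A2B/A3. Full inhibition curves spanning at least 3 log units were run for potent compounds.” for “A2B/A3.”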

Adenosine receptor A3 [7] = biological target: T5, Adenosine receptor A3 (Rattus norvegicus, UniProt P28647); assay: Displacement of [3H]NECA from recombinant rat adenosine receptor A3 expressed in CHO cell membranes; how it was run: as §2
T5 sequence (P28647 whole entry): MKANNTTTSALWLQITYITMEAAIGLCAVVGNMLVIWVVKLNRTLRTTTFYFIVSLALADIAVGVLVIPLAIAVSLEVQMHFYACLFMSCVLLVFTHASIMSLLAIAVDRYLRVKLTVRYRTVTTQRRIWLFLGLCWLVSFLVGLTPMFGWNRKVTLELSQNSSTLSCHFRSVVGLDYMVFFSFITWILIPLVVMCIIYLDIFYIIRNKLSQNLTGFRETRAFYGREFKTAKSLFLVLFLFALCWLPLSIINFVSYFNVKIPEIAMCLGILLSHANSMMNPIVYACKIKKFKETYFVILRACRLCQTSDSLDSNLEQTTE

[8] = biological target: T6, Adenosine receptor A3 (Rattus norvegicus) (UniProt P28647); assay: Displacement of [3H]NECA from recombinant rat adenosine receptor A3 expressed in CHO cell membranes at 1 uM
T6 sequence (whole entry): T5 sequence (P28647 whole entry)
How it was run: as §2, with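 “A2B/A3. Full inhibition curves spanning at least 3 log units were run for potent compounds.” for “A2B/A3.”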

Adenosine receptor A1 [9] = biological target: T7, Adenosine receptor A1 (Homo sapiens, UniProt P30542); assay: Displacement of [3H]CCPA from recombinant human adenosine receptor A1 expressed in CHO cell membranes
T7 sequence (P30542 whole entry): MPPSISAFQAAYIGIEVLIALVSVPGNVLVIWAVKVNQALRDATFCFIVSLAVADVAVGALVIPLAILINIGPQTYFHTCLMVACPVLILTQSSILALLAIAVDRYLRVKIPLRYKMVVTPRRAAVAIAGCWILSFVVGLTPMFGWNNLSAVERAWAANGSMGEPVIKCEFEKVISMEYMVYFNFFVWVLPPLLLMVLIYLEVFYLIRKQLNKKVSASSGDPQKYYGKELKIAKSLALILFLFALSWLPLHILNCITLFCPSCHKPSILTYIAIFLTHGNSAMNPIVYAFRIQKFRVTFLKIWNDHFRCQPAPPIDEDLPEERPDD
How it was run: as §2, with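 “A2B/A3. Full inhibition curves spanning at least 3 log units were run for potent compounds.” for “A2B/A3.”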

[10] = biological target: T8, Adenosine receptor A1 (Homo sapiens) (UniProt P30542); assay: Displacement of [3H]CCPA from recombinant human adenosine receptor A1 expressed in CHO cell membranes at 1 uM
T8 sequence (whole entry): T7 sequence (P30542 whole entry)
How it was run: as §2, with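 “A2B/A3. Full inhibition curves spanning at least 3 log units were run for potent compounds.” for “A2B/A3.”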

Adenosine receptor A2a [11] = biological target: T9, Adenosine receptor A2a (Homo sapiens, UniProt P29274); assay: Displacement of [3H]MSX2 from recombinant human adenosine receptor A2a expressed in CHO cell membranes
How it was run: as §2, with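 “A2B/A3. Full inhibition curves spanning at least 3 log units were run for potent compounds.” for “A2B/A3.”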

Adenosine receptor A2a [12] = biological target: T9, Adenosine receptor A2a; assay: Displacement of [3H]MSX2 from recombinant human adenosine receptor A2a expressed in CHO cell membranes at 1 uM
How it was run: as §2, with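 “A2B/A3. Full inhibition curves spanning at least 3 log units were run for potent compounds.” for “A2B/A3.”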

Adenosine receptor A2b [13] = biological target: T10, Adenosine receptor A2b (Homo sapiens, UniProt P29275); assay: Displacement of [3H]PSB-603 from recombinant human adenosine receptor A2b expressed in CHO cell membranes; how it was run: as §2
T10 sequence (P29275 whole entry): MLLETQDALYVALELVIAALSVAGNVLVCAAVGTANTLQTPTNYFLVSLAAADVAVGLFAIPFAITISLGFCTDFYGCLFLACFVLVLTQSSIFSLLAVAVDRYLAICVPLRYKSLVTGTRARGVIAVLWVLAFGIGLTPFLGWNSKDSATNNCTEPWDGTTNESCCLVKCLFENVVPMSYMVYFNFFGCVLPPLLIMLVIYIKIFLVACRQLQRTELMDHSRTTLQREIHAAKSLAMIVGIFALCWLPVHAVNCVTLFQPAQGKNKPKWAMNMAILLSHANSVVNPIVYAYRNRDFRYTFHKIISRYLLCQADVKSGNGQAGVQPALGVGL

[14] = biological target: T11, Adenosine receptor A2b (Homo sapiens) (UniProt P29275); assay: Displacement of [3H]PSB-603 from recombinant human adenosine receptor A2b expressed in CHO cell membranes at 1 uM
T11 sequence (whole entry): T10 sequence (P29275 whole entry)
How it was run: as §2, with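 “A2B/A3. Full inhibition curves spanning at least 3 log units were run for potent compounds.” for “A2B/A3.”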

[15] = biological target: T12, Adenosine receptor A3 (Homo sapiens) (UniProt P0DMS8); assay: Displacement of [3H]PSB11 from recombinant human adenosine receptor A3 expressed in CHO cell membranes at 1 uM
T12 sequence (whole entry): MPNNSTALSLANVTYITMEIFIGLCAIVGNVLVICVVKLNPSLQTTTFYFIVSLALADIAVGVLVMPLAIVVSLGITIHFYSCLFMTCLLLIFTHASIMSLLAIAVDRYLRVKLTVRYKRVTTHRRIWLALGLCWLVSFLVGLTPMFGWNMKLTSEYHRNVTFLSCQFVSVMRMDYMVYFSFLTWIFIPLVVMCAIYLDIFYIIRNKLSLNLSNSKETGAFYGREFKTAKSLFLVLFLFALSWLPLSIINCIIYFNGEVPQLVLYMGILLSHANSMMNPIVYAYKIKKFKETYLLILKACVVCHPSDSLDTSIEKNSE
How it was run: as §2, with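 “A2B/A3. Full inhibition curves spanning at least 3 log units were run for potent compounds.” for “A2B/A3.”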

Adenosine receptor A3 [16] = biological target: T13, Adenosine receptor A3 (Homo sapiens, UniProt P0DMS8); assay: Displacement of [3H]PSB-11 from recombinant human adenosine receptor A3 expressed in CHO cell membranes
T13 sequence (P0DMS8 whole entry): T12 sequence (whole entry)

[17] = Solubility of compound in water at 20 degC by UV-spectroscopic analysis; type: physicochemical
How it was run: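 Suspensions were boiled 5 min, left overnight at 20 °C, and filtered. Filtrates were diluted 10-80-fold in MeOH and read by UV in MeOH/H2O (90% v/v). Concentration came from standard curves of seven concentrations from 10^-3 to 10^-1 mg/mL, using linear regression of two neighbouring points and multiplying by the dilution.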

[18] = biological target: T2, Adenosine receptor A1 (Rattus norvegicus); assay: Displacement of [3H]CCPA from adenosine receptor A1 in rat brain cortical membranes at 10 uM; type: cell membranes; conditions: 10 uM
How it was run: as §1, with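 “experiments. Active compounds then had full inhibition curves over at least 3 orders of magnitude of concentration.” for “experiments.”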

T9 sequence (P29274 whole entry): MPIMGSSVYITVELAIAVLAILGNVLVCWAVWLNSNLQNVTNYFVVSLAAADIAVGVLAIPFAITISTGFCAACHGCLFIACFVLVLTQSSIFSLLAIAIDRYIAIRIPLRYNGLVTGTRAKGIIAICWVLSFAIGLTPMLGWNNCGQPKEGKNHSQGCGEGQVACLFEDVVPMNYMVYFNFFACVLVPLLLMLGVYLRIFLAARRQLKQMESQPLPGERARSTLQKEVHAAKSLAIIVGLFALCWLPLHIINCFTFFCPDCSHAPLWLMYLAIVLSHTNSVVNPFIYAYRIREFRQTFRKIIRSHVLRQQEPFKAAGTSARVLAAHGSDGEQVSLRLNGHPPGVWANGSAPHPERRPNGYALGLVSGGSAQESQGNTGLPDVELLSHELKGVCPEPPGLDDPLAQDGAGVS
Chain of Adenosine receptor A2a (Rattus norvegicus) (P30543 whole entry): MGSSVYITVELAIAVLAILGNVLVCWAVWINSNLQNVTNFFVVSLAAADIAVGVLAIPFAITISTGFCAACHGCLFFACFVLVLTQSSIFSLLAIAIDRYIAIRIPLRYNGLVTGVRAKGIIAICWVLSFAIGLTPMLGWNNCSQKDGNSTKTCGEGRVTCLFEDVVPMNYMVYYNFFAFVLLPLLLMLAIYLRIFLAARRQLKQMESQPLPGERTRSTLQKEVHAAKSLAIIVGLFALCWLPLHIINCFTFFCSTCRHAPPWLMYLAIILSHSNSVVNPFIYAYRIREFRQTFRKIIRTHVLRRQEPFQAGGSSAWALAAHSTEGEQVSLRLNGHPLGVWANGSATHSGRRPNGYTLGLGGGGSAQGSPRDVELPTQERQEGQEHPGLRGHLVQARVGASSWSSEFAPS
Chain of Adenosine receptor A2a (Rattus norvegicus, UniProt P30543) (P30543 whole entry): as above

Ki (Adenosine receptor A1 [1]) [µM] | inhibition [2] [%] | Ki (Adenosine receptor A2a [3]) [µM] | inhibition [4] [%] | Ki (Adenosine receptor A2b [5]) [µM] | inhibition [6] [%] | Ki (Adenosine receptor A3 [7]) [µM] | inhibition [8] [%] | Ki (Adenosine receptor A1 [9]) [µM] | inhibition [10] [%] | Ki (Adenosine receptor A2a [11]) [µM] | inhibition (Adenosine receptor A2a [12]) [%] | Ki (Adenosine receptor A2b [13]) [µM] | inhibition [14] [%] | inhibition [15] [%] | Ki (Adenosine receptor A3 [16]) [µM] | solubility [17] [µg/mL] | inhibition [18] [%] | SMILES
0.175 | 53 | > 1 | 28 | > 1 | 4 | > 1 | 10 | 1.99 | 22 | 2.38 | 10 | > 1 | 10 | 20 | > 1 |  |  | CCCn1c(=O)c2c(nc3n2CCCN3c2ccc(OCCN3CCCC3)cc2)n(CCC)c1=O
0.056 | 72 | 1.05 | 47 | > 1 | 9 | > 1 | 15 | 0.539 | 43 | 1.03 | 52 | > 1 | 40 | 38 | > 1 | 255 (≈ 528 µM) |  | CCCCn1c(=O)c2c(nc3n2CCCN3c2ccc(OCCN(C)C)cc2)n(CCCC)c1=O
 |  |  |  |  |  |  |  |  |  |  |  |  |  |  |  | 63 (≈ 171 µM) |  | COc1ccc(CCN2CCCn3c2nc2c3c(=O)n(C)c(=O)n2C)cc1
> 10 |  | 7.85 |  |  |  |  |  |  |  |  |  | > 1 | 19 | 0 | > 1 |  | 42 | CCN(CC)CCOc1ccc(CCN2CCn3c(nc4c3c(=O)n(C)c(=O)n4C)C2)cc1
0.567 | 30 | 1.79 | 51 |  |  |  |  |  |  |  |  | > 1 | 22 | 20 | > 1 | 260 (≈ 539 µM) |  | CCCn1c(=O)c2c(nc3n2CCCN3c2ccc(OCCN(CC)CC)cc2)n(CCC)c1=O
 |  |  |  |  |  |  |  |  |  |  |  |  |  |  |  | 51 (≈ 149 µM) |  | COc1ccc(N2CCCn3c2nc2c3c(=O)n(C)c(=O)n2C)cc1
